Here are results for 2 compounds from ChEMBL document CHEMBL4342523, “Discovery and Development of S6821 and S7958 as Potent TAS2R8 Antagonists” (J Med Chem, 2020).

The structures appear in SMILES notation. ≈ marks a conversion by molar mass, not a printed value. Calls of active or inactive are those of the source. The calls are words filed in the database; no cut-off is given here.

In data set [1] the target is Taste receptor type 2 member 43 (Homo sapiens) (UniProt P59537). Briefly: Antagonist activity at recombinant human TAS2R43 transiently expressed in HEK293T co-expressing Galpha16gust44 assessed as inhibition of aristolochic acid-induced intracellular calcium level by measuring remaining activity at 25 uM by fluo-4AM dye based FLIPR assay relative to control. It is filed as functional, cell-based. Background: Calcium assays in cells follow changes in intracellular calcium, usually with a dye or a luminescent sensor.

For data set [2], the target named is Taste receptor type 2 member 4 (Homo sapiens) (UniProt Q9NYW5). Nature of the data set: Antagonist activity at recombinant human TAS2R4 transiently expressed in HEK293T co-expressing Galpha16gust44 assessed as inhibition of chloroquine-induced intracellular calcium level by measuring remaining activity at 25 uM by fluo-4AM dye based FLIPR assay relative to control. It is filed as functional, cell-based.

For data set [3], the target named is Taste receptor type 2 member 30 (Homo sapiens) (UniProt P59541). Briefly: Antagonist activity at recombinant human TAS2R30 transiently expressed in HEK293T co-expressing Galpha16gust44 assessed as inhibition of denatonium-induced intracellular calcium level by measuring remaining activity at 25 uM by fluo-4AM dye based FLIPR assay relative to control. It is filed as functional, cell-based.

Data set [4] addresses Taste receptor type 2 member 39 (Homo sapiens) (UniProt P59534). Nature of the data set: Antagonist activity at recombinant human TAS2R39 transiently expressed in HEK293T co-expressing Galpha16gust44 assessed as inhibition of ranitidine-induced intracellular calcium level by measuring remaining activity at 25 uM by fluo-4AM dye based FLIPR assay relative to control. It is filed as functional, cell-based.

Data set [5] deals with T1, Taste receptor type 2 member 8 (Homo sapiens) (UniProt Q9NYW2).
T1 sequence (whole entry): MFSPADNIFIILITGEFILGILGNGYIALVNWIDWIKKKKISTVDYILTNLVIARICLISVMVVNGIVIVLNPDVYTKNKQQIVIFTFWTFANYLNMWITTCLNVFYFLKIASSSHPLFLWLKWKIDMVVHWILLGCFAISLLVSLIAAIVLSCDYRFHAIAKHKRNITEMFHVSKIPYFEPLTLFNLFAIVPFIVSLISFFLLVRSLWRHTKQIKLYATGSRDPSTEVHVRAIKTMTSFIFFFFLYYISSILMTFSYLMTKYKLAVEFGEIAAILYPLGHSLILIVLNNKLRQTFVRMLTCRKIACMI
Nature of the data set: Antagonist activity at recombinant human TAS2R8 transiently expressed in HEK293T co-expressing Galpha16gust44 assessed as inhibition of andrographolide-induced intracellular calcium level by measuring remaining activity at 25 uM by fluo-4AM dye based FLIPR assay relative to control. It is filed as functional, cell-based.

Data set [6] has as its target Taste receptor type 2 member 41 (Homo sapiens) (UniProt P59536). Briefly: Antagonist activity at recombinant human TAS2R41 transiently expressed in HEK293T co-expressing Galpha16gust44 assessed as inhibition of picric acid-induced intracellular calcium level by measuring remaining activity at 25 uM by fluo-4AM dye based FLIPR assay relative to control. It is filed as functional, cell-based.

Data set [7] can be described thus: Ratio of solubility of the compound in pH 7.1 buffer measured after 24 hrs to IC50 for antagonist activity at recombinant human TAS2R8 expressed in cells co-expressing Galpha16gust44 assessed as inhibition of andrographolide-induced intracellular calcium level. It is filed as cell-based.
For data set [8], the target named is Taste receptor type 2 member 50 (Homo sapiens) (UniProt P59544). Nature of the data set: Antagonist activity at recombinant human TAS2R50 transiently expressed in HEK293T co-expressing Galpha16gust44 assessed as inhibition of andrographolide-induced intracellular calcium level by measuring remaining activity at 25 uM by fluo-4AM dye based FLIPR assay relative to control. It is filed as functional, cell-based.

For data set [9], the target named is T2, Taste receptor type 2 member 1 (Homo sapiens) (UniProt Q9NYW7).
T2 sequence (whole entry): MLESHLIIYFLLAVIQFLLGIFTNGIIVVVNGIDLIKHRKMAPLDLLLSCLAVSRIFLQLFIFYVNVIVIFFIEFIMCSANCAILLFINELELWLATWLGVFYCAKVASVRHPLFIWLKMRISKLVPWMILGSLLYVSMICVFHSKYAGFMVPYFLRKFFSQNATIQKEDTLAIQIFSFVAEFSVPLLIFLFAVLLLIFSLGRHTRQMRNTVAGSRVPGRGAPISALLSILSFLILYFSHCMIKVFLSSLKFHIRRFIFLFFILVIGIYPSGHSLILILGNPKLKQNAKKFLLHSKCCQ
Briefly: Antagonist activity at recombinant human TAS2R1 transiently expressed in HEK293T co-expressing Galpha16gust44 assessed as inhibition of picric acid-induced intracellular calcium level by measuring remaining activity at 25 uM by fluo-4AM dye based FLIPR assay relative to control. It is filed as functional, cell-based.

Data set [10] concerns the target Taste receptor type 2 member 9 (Homo sapiens) (UniProt Q9NYW1). Nature of the data set: Antagonist activity at recombinant human TAS2R9 transiently expressed in HEK293T co-expressing Galpha16gust44 assessed as inhibition of ofloxacin-induced intracellular calcium level by measuring remaining activity at 25 uM by fluo-4AM dye based FLIPR assay relative to control. Format: functional, cell-based.

In data set [11] the target is Taste receptor type 2 member 3 (Homo sapiens) (UniProt Q9NYW6). Briefly: Antagonist activity at recombinant human TAS2R3 transiently expressed in HEK293T co-expressing Galpha16gust44 assessed as inhibition of chloroquine-induced intracellular calcium level by measuring remaining activity at 25 uM by fluo-4AM dye based FLIPR assay relative to control. It is filed as functional, cell-based.

Data set [12] can be described thus: Stability of the compound in pH 7.1 buffer assessed as parent compound remaining measured after 24 hrs at 100 degC. Format: physicochemical. Particulars: read-out: Stability.
In data set [13] the target is Taste receptor type 2 member 13 (Homo sapiens) (UniProt Q9NYV9). Briefly: Antagonist activity at recombinant human TAS2R13 transiently expressed in HEK293T co-expressing Galpha16gust44 assessed as inhibition of oxyphenonium-induced intracellular calcium level by measuring remaining activity at 25 uM by fluo-4AM dye based FLIPR assay relative to control. Format: functional, cell-based.

For the next data set, the system named is Homo sapiens. Briefly: In vivo antagonist activity at TAS2R8 in human assessed as reduction in coffee-inudced bitterness at 5 uM by 2-AFC test. It is filed as functional. Further details: scale not given: the % may be the effect or the level left. In short, it runs like this:
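Paired coffee test: 1.5× coffee with milk versus same with 5 μM compound added from ethanol stock; trained panelists chose the more bitter sample; 17 panelists × 3 replicates (51 responses).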

For data set [14], the target named is Taste receptor type 2 member 7 (Homo sapiens) (UniProt Q9NYW3). Briefly: Antagonist activity at recombinant human TAS2R7 transiently expressed in HEK293T co-expressing Galpha16gust44 assessed as inhibition of chloroquine-induced intracellular calcium level by measuring remaining activity at 25 uM by fluo-4AM dye based FLIPR assay relative to control. It is filed as functional, cell-based.

Data set [15] in a line: Solubility of the compound in pH 7.1 buffer measured after 24 hrs. It is filed as physicochemical.
Data set [16] deals with Taste receptor type 2 member 16 (Homo sapiens) (UniProt Q9NYV7). Nature of the data set: Antagonist activity at recombinant human TAS2R16 transiently expressed in HEK293T co-expressing Galpha16gust44 assessed as inhibition of salicin-induced intracellular calcium level by measuring remaining activity at 25 uM by fluo-4AM dye based FLIPR assay relative to control. Format: functional, cell-based.

In data set [17] the target is Taste receptor type 2 member 31 (Homo sapiens) (UniProt P59538). Nature of the data set: Antagonist activity at recombinant human TAS2R31 transiently expressed in HEK293T co-expressing Galpha16gust44 assessed as inhibition of aristolochic acid-induced intracellular calcium level by measuring remaining activity at 25 uM by fluo-4AM dye based FLIPR assay relative to control. It is filed as functional, cell-based.
Chain of Taste receptor type 2 member 31 (Homo sapiens) (P59538 whole entry): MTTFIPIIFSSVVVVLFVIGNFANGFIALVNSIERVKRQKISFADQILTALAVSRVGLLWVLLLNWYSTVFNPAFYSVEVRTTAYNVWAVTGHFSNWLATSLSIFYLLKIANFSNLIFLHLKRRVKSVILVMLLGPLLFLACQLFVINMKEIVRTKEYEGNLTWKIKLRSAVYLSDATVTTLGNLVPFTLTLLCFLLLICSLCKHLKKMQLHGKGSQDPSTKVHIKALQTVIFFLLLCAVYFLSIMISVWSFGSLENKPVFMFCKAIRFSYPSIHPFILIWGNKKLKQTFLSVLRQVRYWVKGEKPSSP

Chain of Taste receptor type 2 member 50 (Homo sapiens) (P59544 whole entry): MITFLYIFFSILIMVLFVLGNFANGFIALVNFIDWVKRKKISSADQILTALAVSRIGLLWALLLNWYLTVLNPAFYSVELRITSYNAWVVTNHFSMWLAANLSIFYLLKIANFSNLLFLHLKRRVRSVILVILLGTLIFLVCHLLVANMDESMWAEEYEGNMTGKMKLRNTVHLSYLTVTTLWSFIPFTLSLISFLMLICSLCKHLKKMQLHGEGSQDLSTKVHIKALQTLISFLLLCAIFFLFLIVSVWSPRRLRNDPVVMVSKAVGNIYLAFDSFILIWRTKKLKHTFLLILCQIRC
Chain of Taste receptor type 2 member 13 (Homo sapiens) (Q9NYV9 whole entry): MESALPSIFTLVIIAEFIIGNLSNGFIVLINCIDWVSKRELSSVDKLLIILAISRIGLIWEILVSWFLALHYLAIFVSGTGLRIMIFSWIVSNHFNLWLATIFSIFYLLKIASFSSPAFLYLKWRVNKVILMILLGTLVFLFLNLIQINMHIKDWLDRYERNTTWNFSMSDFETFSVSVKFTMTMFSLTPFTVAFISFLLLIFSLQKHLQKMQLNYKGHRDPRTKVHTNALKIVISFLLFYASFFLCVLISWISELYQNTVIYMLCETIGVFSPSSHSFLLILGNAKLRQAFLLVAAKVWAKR
Chain of Taste receptor type 2 member 43 (Homo sapiens) (P59537 whole entry): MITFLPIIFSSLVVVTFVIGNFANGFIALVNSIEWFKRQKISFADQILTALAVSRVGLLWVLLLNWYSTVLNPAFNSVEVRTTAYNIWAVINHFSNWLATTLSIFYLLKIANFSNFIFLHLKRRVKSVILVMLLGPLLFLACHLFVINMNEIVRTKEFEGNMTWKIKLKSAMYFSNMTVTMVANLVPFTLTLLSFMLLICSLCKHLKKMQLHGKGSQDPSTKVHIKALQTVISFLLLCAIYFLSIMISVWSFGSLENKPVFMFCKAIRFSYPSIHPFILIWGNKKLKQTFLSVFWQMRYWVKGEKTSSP
Chain of Taste receptor type 2 member 30 (Homo sapiens) (P59541 whole entry): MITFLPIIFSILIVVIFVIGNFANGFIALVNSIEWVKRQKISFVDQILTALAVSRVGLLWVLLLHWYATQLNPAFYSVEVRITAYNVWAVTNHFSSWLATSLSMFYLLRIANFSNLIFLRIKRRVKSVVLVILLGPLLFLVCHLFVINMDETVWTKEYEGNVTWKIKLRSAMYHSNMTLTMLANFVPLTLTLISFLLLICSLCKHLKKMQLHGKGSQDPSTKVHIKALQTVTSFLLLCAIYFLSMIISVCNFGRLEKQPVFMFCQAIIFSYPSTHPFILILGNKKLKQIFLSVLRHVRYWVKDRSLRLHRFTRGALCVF
Chain of Taste receptor type 2 member 16 (Homo sapiens) (Q9NYV7 whole entry): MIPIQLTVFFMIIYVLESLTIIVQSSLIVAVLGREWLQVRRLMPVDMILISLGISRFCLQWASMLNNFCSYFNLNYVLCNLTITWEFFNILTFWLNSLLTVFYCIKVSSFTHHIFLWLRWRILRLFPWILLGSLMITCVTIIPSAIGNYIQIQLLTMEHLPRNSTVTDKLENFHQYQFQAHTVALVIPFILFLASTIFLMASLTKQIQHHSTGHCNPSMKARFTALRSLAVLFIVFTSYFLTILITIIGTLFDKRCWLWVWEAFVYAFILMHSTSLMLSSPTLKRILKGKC
Chain of Taste receptor type 2 member 9 (Homo sapiens) (Q9NYW1 whole entry): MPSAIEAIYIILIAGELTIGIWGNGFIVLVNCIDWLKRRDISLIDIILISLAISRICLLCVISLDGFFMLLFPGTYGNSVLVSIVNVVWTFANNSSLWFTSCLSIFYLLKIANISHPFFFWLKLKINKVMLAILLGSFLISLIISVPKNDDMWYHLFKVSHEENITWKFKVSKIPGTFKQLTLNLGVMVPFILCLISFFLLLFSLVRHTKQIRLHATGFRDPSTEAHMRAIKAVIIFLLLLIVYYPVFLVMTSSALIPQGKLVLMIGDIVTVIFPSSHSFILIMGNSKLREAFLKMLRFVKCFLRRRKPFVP
Chain of Taste receptor type 2 member 4 (Homo sapiens) (Q9NYW5 whole entry): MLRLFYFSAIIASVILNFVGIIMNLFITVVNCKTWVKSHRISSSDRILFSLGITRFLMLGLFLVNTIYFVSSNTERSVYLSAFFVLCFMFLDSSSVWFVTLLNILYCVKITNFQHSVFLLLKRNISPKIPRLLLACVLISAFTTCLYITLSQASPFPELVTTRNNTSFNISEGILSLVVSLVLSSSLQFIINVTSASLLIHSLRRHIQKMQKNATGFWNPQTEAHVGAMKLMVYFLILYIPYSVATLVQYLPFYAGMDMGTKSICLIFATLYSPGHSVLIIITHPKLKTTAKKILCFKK
Chain of Taste receptor type 2 member 39 (Homo sapiens) (P59534 whole entry): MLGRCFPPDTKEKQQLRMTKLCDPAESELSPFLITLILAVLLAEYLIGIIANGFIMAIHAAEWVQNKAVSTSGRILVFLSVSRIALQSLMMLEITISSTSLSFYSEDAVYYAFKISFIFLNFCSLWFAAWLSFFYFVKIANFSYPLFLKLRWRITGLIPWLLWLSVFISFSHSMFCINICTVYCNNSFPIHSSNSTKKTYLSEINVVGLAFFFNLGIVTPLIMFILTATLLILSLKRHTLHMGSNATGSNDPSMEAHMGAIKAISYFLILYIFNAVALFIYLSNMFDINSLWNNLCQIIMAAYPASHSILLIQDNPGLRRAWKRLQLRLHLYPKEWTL
Chain of Taste receptor type 2 member 3 (Homo sapiens) (Q9NYW6 whole entry): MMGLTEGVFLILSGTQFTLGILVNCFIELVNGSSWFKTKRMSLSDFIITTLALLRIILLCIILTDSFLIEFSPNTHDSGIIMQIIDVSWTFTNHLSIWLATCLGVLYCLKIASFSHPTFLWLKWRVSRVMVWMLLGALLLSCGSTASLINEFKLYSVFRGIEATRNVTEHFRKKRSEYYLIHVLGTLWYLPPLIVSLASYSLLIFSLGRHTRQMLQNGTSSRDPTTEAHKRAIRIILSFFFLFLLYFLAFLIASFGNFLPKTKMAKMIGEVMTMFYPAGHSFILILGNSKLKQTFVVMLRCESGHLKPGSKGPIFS
Chain of Taste receptor type 2 member 41 (Homo sapiens) (P59536 whole entry): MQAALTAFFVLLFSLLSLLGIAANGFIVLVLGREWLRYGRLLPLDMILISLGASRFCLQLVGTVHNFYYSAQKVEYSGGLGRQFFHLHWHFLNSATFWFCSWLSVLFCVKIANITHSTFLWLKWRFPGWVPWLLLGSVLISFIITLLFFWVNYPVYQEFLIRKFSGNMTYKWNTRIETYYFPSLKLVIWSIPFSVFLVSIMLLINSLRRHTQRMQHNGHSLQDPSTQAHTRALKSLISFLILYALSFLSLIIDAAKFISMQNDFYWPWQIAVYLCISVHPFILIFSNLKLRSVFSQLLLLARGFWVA
Chain of Taste receptor type 2 member 7 (Homo sapiens) (Q9NYW3 whole entry): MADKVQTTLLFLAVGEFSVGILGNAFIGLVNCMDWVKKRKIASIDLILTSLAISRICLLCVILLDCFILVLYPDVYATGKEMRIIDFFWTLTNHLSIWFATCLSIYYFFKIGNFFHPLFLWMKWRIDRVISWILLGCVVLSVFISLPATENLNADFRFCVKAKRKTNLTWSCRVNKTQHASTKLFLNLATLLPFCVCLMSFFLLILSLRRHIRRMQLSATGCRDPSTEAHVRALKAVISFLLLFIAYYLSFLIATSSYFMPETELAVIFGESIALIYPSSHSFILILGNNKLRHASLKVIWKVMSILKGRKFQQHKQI

Turning to `Cc1noc(C)c1Cn1cc(N2C(=O)CN(Cc3cccc(O)c3)C2=O)cn1`, the Activity amounted to 84% in data set [1]; 117% in data set [2]; 112% in data set [3]; 74% in data set [4]; 13% in [5]; 99% in data set [6]. The Activity in data set [8] is 99%; in data set [9], 119%; in data set [10], 106%; in [11] it was 103%; in data set [13], 127%; with Homo sapiens, greater than 78%. Besides, the Activity in data set [14] came out at 93%; in [16], 98%; in data set [17], 92%. Moreover, the Ratio in data set [7] worked out at 11600. Besides, the remaining at 24 h in data set [12] is 55%. The concentration in solution in data set [15] (solubility at 24 h) was 244 µM (≈ 93.1 µg/mL).
For the compound `Cc1noc(C)c1Cn1cc(N2C(=O)N(Cc3cccc(O)c3)C(C)(C)C2=O)cn1`, the Activity in data set [1] worked out at 88%; in data set [2], 215%; in [3], 43%; in [4], 150%; in data set [5] it was 7%; in data set [6], 133%. For the same compound, the Activity in data set [8] is 91%; in data set [9], 97%; in data set [10], 98%; in data set [11], 72%; in [13], 95%; in [14], 92%. The Activity in data set [16] worked out at 88%; in [17] it was 59%. Moreover, in data set [7], the Ratio was 1290. Besides, the remaining at 24 h in data set [12] was greater than 99%. Further, the result with Homo sapiens was Active. In addition, the solubility (commonly the concentration that dissolves in the medium under given conditions) at 24 h in data set [15] was found to be 72 µM (≈ 29.5 µg/mL).
